MBD2 DNA inh = blocks human MBD2 binding to methylated DNA; Q9UBB5; TR-FRET, MBD2 binding to methylated oligonucleotide; inhibition, % at 4.4 µM; hit rate 0.31% among 370,000; AID 686964; in the data active = inhibition above about 13%
ABHD5 PLIN5 PPI = inhibitors of human ABHD5-perilipin-5 interaction | hit rate 0.78% among 360,000 | Q00G26+Q8WTS1 | Split G. princeps luciferase complementation, luminescence, 4 h | AID 602281 | inhibition, % at 4 µM;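 active = inhibition above the mean inhibition across every tested compound plus 3 SD, cut at about 22% in these data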;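 also: 0% = DMSO only wells and the 100% control is not disclosed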
PRMT1 inh = inhibitors of human PRMT1; Q99873; recombinant PRMT1, activity-based probe fluorescence polarization; inhibition, % at 2.79 µM; hit rate 1.3% among 370,000;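 active = inhibition above about 21% made by adding two undisclosed values, limit read from the data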
UHRF1 binding = blocks human UHRF1 binding to methylated DNA; Q96T88; UHRF1 binding to methylated oligo, TR-FRET; inhibition, % at 4.4 µM; hit rate 0.75% among 370,000; AID 687016; in the data active = inhibition above about 21%;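 also: UHRF1 SRA domain binding a hemimethylated CpG hairpin DNA probe; 0% = median of test compound wells and 100% = reference inhibitor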
LEDGF integ inh = blocks HIV-1 LEDGF/p75-dependent DNA integration; TR-FRET IN-LEDGF/p75 DNA integration, Eu/Cy5; inhibition, % at 3.7 µM; hit rate 0.64% among 370,000;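 active = inhibition above the screen-wide mean plus 3 SD, cut at about 13% in these data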;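 also: signal is the Cy5 over europium emission ratio at 671 and 618 nm; 0% = plate median of compound wells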
RBBP9 inhibitor = inhibitors of human serine hydrolase RBBP9; recombinant RBBP9, FP-Rh probe fluorescence polarization; inhibition, % at 7.94 µM; hit rate 0.2% among 220,000; AID 1515;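 active = inhibition above the campaign mean of all tested compounds plus 3 SD, cut at about 14% in these data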;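 also: plate controls were DMSO wells with RBBP9 for no effect and wells lacking RBBP9 protein for full effect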
Target sequence (O75884 whole entry, looked up): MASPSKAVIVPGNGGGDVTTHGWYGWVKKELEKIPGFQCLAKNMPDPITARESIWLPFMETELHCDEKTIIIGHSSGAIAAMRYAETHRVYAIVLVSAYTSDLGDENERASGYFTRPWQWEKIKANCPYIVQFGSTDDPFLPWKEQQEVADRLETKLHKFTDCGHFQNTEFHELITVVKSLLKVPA
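System: RBBP9 protein / Quantity: 2.5 µM RBBP9 dispensing solution, before mixing / Also added: Serine-hydrolase probe FP-Rh, 375 nM pre-mixing / Dosing: 7.94 µM single dose, 0.794% DMSO / Timing: enzyme-compound preincubation 30 min, then probe labeling 45 min, 25 °C / Signal: FP readout at 525/598 nm / Controls: DMSO-treated enzyme wells and wells lacking RBBP9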
ABHD5 PLIN5 conf = ABHD5-PLIN5 interaction inhibition, confirmed; shares compounds with ABHD5 PLIN5 PPI; biochemical ABHD5-PLIN5 interaction, luminescence; inhibition, % at 4 µM; hit rate 67% among 2,200; AID 651612; in the data active = inhibition above about 23%;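 also: 0% = DMSO vehicle wells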
HNF4 counter = counter-screen for ABHD5-PLIN5 inhibitors: HNF4 split-luciferase. hit rate 77% among 2,200. HNF4 dimerization, luminescence, biochemical. AID 651674. shares compounds with ABHD5 PLIN5 PPI. inhibition, % at 4 µM;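 active = mean inhibition across replicate wells exceeding the computed hit threshold, cut at about 13% in these data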;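 also: light from luciferase halves that rejoin when HNF4 fusion proteins dimerize; 0% = DMSO only wells and the 100% control is not given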
Target sequence (P41235 whole entry, looked up, the tested form may be a part): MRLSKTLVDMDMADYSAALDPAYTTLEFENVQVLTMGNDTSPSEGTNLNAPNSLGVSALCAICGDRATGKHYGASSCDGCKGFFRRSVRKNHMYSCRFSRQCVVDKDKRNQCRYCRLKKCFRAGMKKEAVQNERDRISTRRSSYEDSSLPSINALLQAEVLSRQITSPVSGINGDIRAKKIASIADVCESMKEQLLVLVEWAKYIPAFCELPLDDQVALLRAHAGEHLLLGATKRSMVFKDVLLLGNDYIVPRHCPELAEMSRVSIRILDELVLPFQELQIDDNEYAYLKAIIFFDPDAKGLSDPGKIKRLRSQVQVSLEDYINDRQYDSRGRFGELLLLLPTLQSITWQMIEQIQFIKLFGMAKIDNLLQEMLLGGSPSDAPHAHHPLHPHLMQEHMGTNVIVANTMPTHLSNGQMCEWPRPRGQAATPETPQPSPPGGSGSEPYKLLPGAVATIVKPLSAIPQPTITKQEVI
PRMT1 confirm = confirmation of human PRMT1 inhibitors; shares compounds with PRMT1 inh; recombinant His-PRMT1, activity-based probe fluorescence polarization; inhibition, % at 2.79 µM; hit rate 42% among 3,300;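 active = mean inhibition across replicates above the hit cutoff derived for the earlier primary screen, cut at about 22% in these data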
Numbers without * were called inactive; x = no result shown. Hits are enriched below; roughly 3.1% of the tested compounds scored in any of these assays.

SMILES	MBD2 DNA inh	ABHD5 PLIN5 PPI	PRMT1 inh	UHRF1 binding	LEDGF integ inh	RBBP9 inhibitor	ABHD5 PLIN5 conf	HNF4 counter	PRMT1 confirm
Cc1cc(C)c2c(=O)n(CC(=O)NC3CCCC3)sc2n1	0	27*	83*	0	-3	-20	33*	107*	89*
COc1ccc(-n2c(SCC(=O)NCCCSC)nnc2-c2ccncc2)cc1	-1	x	-1	3	2	x	x	x	x
O=c1c2ccccc2nc(SCc2nnc(-c3ccccc3Br)o2)n1Cc1ccco1	-5	3	69*	-3	-1	-13	x	x	58*
Nc1ccccc1SC(CC(=O)c1ccccc1)c1cccc([N+](=O)[O-])c1 (stereo not drawn)	10	76*	86*	19	3	x	39*	100*	57*
c1ccc(CN2CCN(c3nc(-c4ccccn4)nc4ccccc34)CC2)cc1	-5	3	-3	-4	2	2	x	x	x
O=C(Nc1ccc(F)cc1)c1nc(S(=O)(=O)Cc2ccccc2)ncc1Cl	2	60*	39*	6	-1	x	90*	97*	18
COc1ccc(/C=C/C(=O)NCC2COc3ccccc3O2)cc1OC (stereo not drawn)	-2	1	-1	0	1	5	x	x	x
Cn1c(=O)oc2cc(S(=O)(=O)Nc3ccccc3)ccc21	4	-1	0	5	4	-2	x	x	x
CC(CC(=O)Nc1ccc(Cl)c(S(=O)(=O)N2CCOCC2)c1)c1ccccc1 (stereo not drawn)	1	2	1	-1	2	x	x	x	x
Cc1cc(NC(=O)CSCC(=O)OCC(=O)Nc2ccc(OC(F)F)cc2)no1	-1	-12	1	-1	-4	x	x	x	x
CCOC(=O)N1CCN(C(=O)C[C@H]2C[C@@]3(C(=O)OC)C(=C[C@H](C(C)(C)C)O[C@@H]3C)N(Cc3ccco3)C2=O)CC1	-1	x	-2	1	2	x	x	x	x
Brc1ccc2nc(-c3ccco3)c(Cc3ccsc3)n2c1	1	75*	36*	3	8	x	49*	91*	34*
O=C(Nc1ccncc1)c1ccc2ncsc2c1	0	-3	-1	-1	-2	x	x	x	x
CN(C)[C@@H]1CCN(c2cccc3c2S(=O)(=O)N(C2CC2)CCCO3)C1	-4	x	0	1	-3	x	x	x	x
Cc1ccc(NC(=O)c2nc(S(=O)(=O)Cc3ccccc3)ncc2Cl)cc1	4	72*	38*	-1	0	x	94*	102*	23*
Cc1cccc(CS(=O)(=O)c2ncc(Cl)c(C(=O)Nc3c(C)cccc3C)n2)c1	-5	75*	25*	0	-3	x	89*	107*	12
O=S(=O)(c1ccc(F)cc1)N1CN(Cc2ccco2)c2nc3ccccc3nc21	-2	24*	26*	-6	3	-1	28*	23*	3
O=C([C@@H]1C[C@H]1c1ccccc1)N1CCC(Oc2cccnc2)CC1	-1	x	-11	0	4	x	x	x	x
NC1=[N+](Cc2ccccc2)C[C@H]2C(=C3CCCC[C@H]3n3c(=O)n(-c4ccccc4)c(=O)n32)N1	0	x	0	-1	1	x	x	x	x
Cc1ccc(/C=C/C(=O)NC2CCCCCCC2)o1	-1	50*	50*	5	-2	-10	55*	71*	59*
O=C(Nc1cccc(C(=O)O)c1)/C(=C\c1ccco1)NC(=O)c1ccccc1	-2	-1	14	-1	4	x	x	x	x
CC1=CC2C3C(=O)N(c4ccccc4)C(=O)C3C1C(=O)C2(O)C(C)C (stereo not drawn)	3	x	5	-1	-1	x	x	x	x
Cc1cc(-c2cc(NC(=O)Cc3c[nH]c4ccccc34)ccc2N(C)c2cccnc2)ccc1F	-4	x	0	-2	-3	x	x	x	x
O=S(=O)(C/C(=C/CO)S(=O)(=O)c1ccccc1)c1ccccc1	6	65*	29*	0	0	-9	95*	92*	7
O=C(CCN1CCc2ccccc2C(c2ccccc2)C1)c1ccc2c(c1)OCCO2 (stereo not drawn)	-5	26*	38*	0	2	1	23*	86*	20
SMILES	MBD2 DNA inh	ABHD5 PLIN5 PPI	PRMT1 inh	UHRF1 binding	LEDGF integ inh	RBBP9 inhibitor	ABHD5 PLIN5 conf	HNF4 counter	PRMT1 confirm
O=C1c2cccc3c(O)ccc(c23)C(=O)N1Cc1ccco1	-22	45*	158*	-41	7	9	24*	53*	169*
CCN(CC)CCNC(=O)c1ccc(NC(=O)c2cn(-c3ccc(F)cc3)nc2-c2cccc(OC)c2)cc1	-5	13	-7	0	3	x	x	x	x
CC[n+]1c(/C=C(/C)SC)sc2ccccc21	7	-11	96*	3	0	1	x	x	24*
CCOC(=O)N1CCN(C(=O)C[C@H]2C[C@@]3(C(=O)OC)C(=C[C@H](C(C)C)O[C@@H]3C3CC3)N(Cc3ccc(Cl)cc3Cl)C2=O)CC1	-6	x	-5	1	9	x	x	x	x
Cc1sc(C(C2C(=O)CC(C)(C)CC2=O)C2C(=O)CC(C)(C)CC2=O)cc1[N+](=O)[O-]	1	56*	26*	-1	5	-2	92*	89*	45*
CC1=CC(=C2N=C(c3ccccc3)OC2=O)C=C(C)O1	1	3	-2	3	-4	-10	x	x	x
CC1(C)CC(=O)C(CS(=O)(=O)c2ccccc2)=C(O)C1	-5	44*	27*	1	2	x	50*	92*	22*
Cc1ccc(/C=C/C(=O)N2CCN(S(=O)(=O)c3ccc(C)c(C)c3)CC2)o1	1	44*	37*	-4	1	-8	43*	62*	52*
O=c1c2c([nH]c3ccccc13)CCCC2	0	3	-1	0	-1	-6	x	x	x
COc1cc(NC(=O)CNc2cccc(S(=O)(=O)N3CCCC3)c2)cc(OC)c1	1	-4	-2	-1	-3	x	x	x	x
Cc1ccc(-n2c(SCc3nc4ccccc4[nH]3)nnc2-c2ccccn2)cc1	-1	x	-3	1	-1	x	x	x	x
O=C1C=C(C2OC(CO)C(O)C2O)C(=O)N1 (stereo not drawn)	-2	68*	70*	-1	4	x	48*	104*	71*
O=C1C(O)=CC(=C(c2ccccc2)c2ccccc2)c2ccccc21	-1	97*	42*	-3	11	x	18	88*	7
FC(F)(F)c1ccccc1/C=N/Nc1ccccn1	3	-8	-3	-2	0	-1	x	x	x
